Data set [1] concerns Fibroblast. Kind of data set: Induction of cell proliferation in human Gingival fibroblast at 0.5 to 10 uM after 72 hrs by MTS assay. Type of data set: functional, cell-based. Summed up:
(§1)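 Gingival fibroblasts seeded at 1500 cells/well, then starved 6 h in noncomplete medium after 24 h. Exposed for 72 h to 5 nM–50 μM (DMSO 0.5% final), with or without H2O2 200 μM. MTS absorbance read at 490 nm and expressed as % proliferation vs control set to 100%. Mean ± SD of three replicates from two experiments.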
For orientation: Tetrazolium dyes change colour on reduction, which living cells bring about.

Data set [2] relates to Fibroblast. Kind of data set: Growth inhibition of human Gingival fibroblast at 50 uM after 72 hrs by MTS assay. Type of data set: cell-based. An outline of the steps: as §1
In data set [3] the test system is Fibroblast. Kind of data set: Antioxidant activity in human Gingival fibroblast assessed as reduction in intracellular ROS level at 1 uM after 72 hrs by H2DCFDA staining based fluorescence method. Type of data set: functional, cell-based. Summed up:
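hGF (passage 4–7) seeded 5000 cells/well, treated 72 h in complete medium with or without H2O2 200 μM. Then loaded with 50 μM DCFH2-DA in PBS-glucose for 30 min. DCF fluorescence read at ex 485/em 520 nm and normalized to crystal violet absorbance at 595 nm. Expressed as % of control; three replicates, two independent experiments.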

In data set [4] the test system is Fibroblast. Nature of the data set: Induction of cell proliferation in human Gingival fibroblast at 1 uM after 72 hrs by MTS assay. Type of data set: functional. An outline of the steps: (§2)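 hGF (passage 4–7) seeded at 1500 cells/well. After 24 h, starved 6 h in noncomplete medium, then treated 72 h (5 nM–50 μM range, 0.5% DMSO final) with or without H2O2 (200 μM). Read by MTS absorbance at 490 nm as % proliferation vs control (100%). Mean ± SD, three replicates, two independent experiments.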

Data set [5] relates to Fibroblast. Nature of the data set: Protective activity against H202-induced cell death in human Gingival fibroblast assessed as cell proliferation after 72 hrs by MTS assay (reference value: 50.9 +/- 4%). Type of data set: functional. An outline of the steps: as §2
Data set [6] deals with Fibroblast. Nature of the data set: Antioxidant activity in human Gingival fibroblast assessed as reduction in H202-induced intracellular ROS level by measuring ROS production at 1 to 5 uM after 72 hrs by H2DCFDA staining based fluorescence method (reference value: 181.9 +/- 7.4%). The arrangement: scale not given: the % may be the effect or the level left. Type of data set: functional. Summed up:
(§3)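 hGF seeded 5000 cells/well, treated 72 h with or without H2O2 (200 μM); then 30 min in PBS-glucose with 50 μM DCFH2-DA. DCF fluorescence read at 485/520 nm. Cells then fixed, crystal-violet stained and SDS-solubilized, with absorbance at 595 nm. Fluorescence normalized to A595 and expressed as % of control. Mean ± SD, three replicates, two independent experiments.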

A short description of data set [7]: Induction of cell death in human Gingival fibroblast assessed as live cell at 1 uM after 72 hrs by flow cytometry (reference value: 97%). The format is cell-based. To be noted: gingival fibroblasts, read-out: Activity.
The test system of data set [8] is Fibroblast. Kind of data set: Induction of cell death in human Gingival fibroblast assessed as dead cell at 1 uM after 72 hrs by flow cytometry (reference value: 3%). Type of data set: cell-based.
The test system of data set [9] is Fibroblast. Kind of data set: Protection against H202-induced cell death in human Gingival fibroblast assessed as live cell at 1 to 5 uM after 72 hrs by flow cytometry (reference value: 85.1%). The format is functional. In general terms: A flow cytometer gives signals particle by particle.
Data set [10] relates to Fibroblast. Nature of the data set: Protection against H202-induced cell death in human Gingival fibroblast assessed as dead cell at 1 to 5 uM after 72 hrs by flow cytometry (reference value: 14.9%). The format is functional.
In data set [11] the test system is Fibroblast. Nature of the data set: Induction of cell cycle arrest in human Gingival fibroblast assessed as accumulation at G0/G1 phase at 1 uM incubated for 72 hrs by flow cytometry (reference value: 76.3%). Type of data set: cell-based. Summed up: (§4)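 hGF seeded at 80 000 cells/well and treated in complete medium 72 h (1–5 μM) with or without H2O2 (200 μM). Percentage of cells in G0/G1, S and G2/M measured on a Muse cell analyzer with a cell cycle kit. Mean ± SD, two replicates, two independent experiments.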

Data set [12] has as its system Fibroblast. Kind of data set: Induction of cell cycle arrest in human Gingival fibroblast assessed as accumulation at S phase at 1 uM incubated for 72 hrs by flow cytometry (reference value: 5%). Type of data set: cell-based. An outline of the steps: as §4
Data set [13] has as its system Fibroblast. Kind of data set: Induction of cell cycle arrest in human Gingival fibroblast assessed as accumulation at G2/M phase at 1 uM incubated for 72 hrs by flow cytometry (reference value: 14.9%). The format is cell-based. Summed up:
as §4

The subject of data set [14] is Fibroblast. Nature of the data set: Protection against H202-induced cell cycle blockade in human Gingival fibroblast assessed as accumulation at G0/G1 phase at 1 to 5 uM after 72 hrs by flow cytometry (reference value: 42.2%). Type of data set: functional. Summed up: as §4
The test system of data set [15] is Fibroblast. Kind of data set: Protection against H202-induced cell cycle blockade in human Gingival fibroblast assessed as accumulation at S phase at 1 to 5 uM after 72 hrs by flow cytometry (reference value: 11.6%). Type of data set: functional. Summed up:
as §4

For data set [16], the system named is Fibroblast. Nature of the data set: Protection against H202-induced cell cycle blockade in human Gingival fibroblast assessed as accumulation at G2/M phase at 1 to 5 uM after 72 hrs by flow cytometry (reference value: 39.3%). The format is functional. Summed up:
as §4

In data set [17] the test system is Fibroblast. Kind of data set: Effect on p53 mRNA expression in human Gingival fibroblast at 1 uM after 72 hrs by RT-PCR method. The format is ADME, cell-based. Summed up:
(§5)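 hGF (3500 cells/cm2) in complete medium, treated 72 h with or without H2O2 (200 μM). Real-time RT-PCR of total RNA for p53, p21 and p16INK4A. Levels normalized to β-actin and relative expression taken from Ct. Fold change vs control set to 1. Mean ± SD, two independent experiments in duplicate.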

For data set [18], the system named is Fibroblast. Kind of data set: Effect on p21 mRNA expression in human Gingival fibroblast at 1 uM after 72 hrs by RT-PCR method. The format is ADME, cell-based. Summed up:
as §5

The subject of data set [19] is Fibroblast. Kind of data set: Effect on p16Ink4a mRNA expression in human Gingival fibroblast at 1 uM after 72 hrs by RT-PCR method. Type of data set: ADME, cell-based. Summed up:
as §5

The test system of data set [20] is Fibroblast. Nature of the data set: Protection against H202-induced oxidative stress in human Gingival fibroblast assessed as reduction in p53 expression at 1 to 5 uM after 72 hrs by RT-PCR analysis. Type of data set: functional, cell-based. An outline of the steps: as §5
Data set [21] relates to Fibroblast. Kind of data set: Protection against H202-induced oxidative stress in human Gingival fibroblast assessed as reduction in p21 expression at 1 to 5 uM after 72 hrs by RT-PCR analysis. Type of data set: functional, cell-based. Summed up: as §5
The test system of data set [22] is Fibroblast. Kind of data set: Protection against H202-induced oxidative stress in human Gingival fibroblast assessed as reduction in p16Ink4a expression at 1 to 5 uM after 72 hrs by RT-PCR analysis. Type of data set: functional, cell-based. Summed up:
as §5

In data set [23] the test system is Fibroblast. Nature of the data set: Downregulation of LPS-induced IL-6 expression in human Gingival fibroblast at 1 to 5 uM after 72 hrs by RT-PCR analysis. Type of data set: functional, cell-based. Summed up: (§6)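 hGF (3500 cells/cm2) in complete medium, 1–5 μM for 72 h with or without LPS (1 μg/mL). Total RNA extracted, then real-time RT-PCR. mRNA normalized to β-actin and relative expression calculated from Ct. Specificity checked by melting curve and gel. Fold change vs control set to 1. Mean ± SD of two independent experiments in duplicate.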

Data set [24] deals with Fibroblast. Nature of the data set: Downregulation of LPS-induced IL-8 expression in human Gingival fibroblast at 1 to 5 uM after 72 hrs by RT-PCR analysis. Type of data set: functional, cell-based. Summed up:
as §6

Data set [25] relates to Fibroblast. Kind of data set: Upregulation of IL-10 expression in LPS-stimulated human Gingival fibroblast at 1 to 5 uM after 72 hrs by RT-PCR analysis. The format is functional, cell-based. An outline of the steps:
as §6

For data set [26], the system named is Fibroblast. Kind of data set: Growth inhibition of human Gingival fibroblast at 5 uM after 72 hrs by MTS assay. The format is cell-based. Summed up: as §2
The subject of data set [27] is Fibroblast. Nature of the data set: Antioxidant activity in human Gingival fibroblast assessed as reduction in H202-induced intracellular ROS level by measuring ROS production at […] after 72 hrs by H2DCFDA staining based fluorescence method (reference value: 181.9 +/- 7.4%). The format is functional. The arrangement: scale not given: the % may be the effect or the level left. Summed up:
as §3

The test system of data set [28] is Fibroblast. Nature of the data set: Protection against H202-induced cell cycle blockade in human Gingival fibroblast assessed as accumulation at G0/G1 phase after 72 hrs by flow cytometry (reference value: 42.2%). The format is functional. An outline of the steps:
as §4

Data set [29] concerns Fibroblast. Kind of data set: Protection against H202-induced cell cycle blockade in human Gingival fibroblast assessed as accumulation at S phase after 72 hrs by flow cytometry (reference value: 11.6%). Type of data set: functional. An outline of the steps:
as §4

Data set [30] deals with Fibroblast. Nature of the data set: Protection against H202-induced cell cycle blockade in human Gingival fibroblast assessed as accumulation at G2/M phase after 72 hrs by flow cytometry (reference value: 39.3%). Type of data set: functional. Summed up: as §4

Six molecules from ChEMBL document CHEMBL4613247, “Antioxidant Activity of Compounds Isolated from Elaeagnus umbellata Promotes Human Gingival Fibroblast Well-Being” (J Nat Prod, 2020) can be followed below.

SMILES strings stand for the structures. The source made the active and inactive calls. The rule behind the calls is not given here.

In the case of `O=c1c(O)c(-c2ccc(O)c(O)c2)oc2cc(O)cc(O)c12` [QUERCETIN], the outcome with Fibroblast [1] was inactive. Moreover, in the data set with Fibroblast [2], the “growth inhibition (GI)” value was “Toxic”. For the same molecule, in the data set with Fibroblast [3], the result was Active.

As to `C[C@@H]1O[C@@H](Oc2cc(O)c3c(=O)c(O[C@@H]4O[C@H](CO)[C@H](O)[C@H](O)[C@H]4O[C@@H]4O[C@H](CO)[C@@H](O)[C@H](O)[C@H]4O)c(-c4ccc(O)cc4)oc3c2)[C@H](O)[C@H](O)[C@H]1O`, the Activity in the data set with Fibroblast [4] is recorded as 125.6%; with Fibroblast [5], 68.8%; in the data set with Fibroblast [6] it was 124.2%; in the data set with Fibroblast [8], 6.7%; with Fibroblast [9] it was 90%; in the data set on Fibroblast [10], 10%. Moreover, the Activity in the data set on Fibroblast [11] was 81.5%; in the data set with Fibroblast [12] it was 4.8%; with Fibroblast [13], 10.5%; in the data set on Fibroblast [14], 69.8%; in the data set on Fibroblast [15], 13%; in the data set with Fibroblast [16], 14.2%. For the same molecule, the Activity entry in the data set with Fibroblast [17] is listed as “Non-Toxic”; in the data set on Fibroblast [18], “Non-Toxic”; in the data set on Fibroblast [19], “Toxic”. Further, the outcome in the data set on Fibroblast [3], in the data set with Fibroblast [20], in the data set on Fibroblast [21], in the data set with Fibroblast [22], with Fibroblast [23] and in the data set on Fibroblast [24] was Active. Further, in the data set on Fibroblast [25], the outcome was Active. Further, in data set [7], the viability at 72 h, 1 µM stood at 93.3%.

Regarding `O=c1c(O[C@@H]2O[C@H](CO)[C@H](O)[C@H](O)[C@H]2O[C@@H]2O[C@H](CO)[C@@H](O)[C@H](O)[C@H]2O)c(-c2ccc(O)cc2)oc2cc(O)cc(O)c12`, in the data set with Fibroblast [26], the “growth inhibition (GI)” value is “Toxic”.

With `CC(=O)N[C@@H](CS)C(=O)O` [ACETYLCYSTEINE], the Activity came out at 74.1% in the data set on Fibroblast [5]; 109.7% in the data set with Fibroblast [27]; 72.7% in the data set with Fibroblast [28]; 6.4% in the data set on Fibroblast [29]; 18.5% in the data set on Fibroblast [30].

As to `C[C@@H]1O[C@@H](Oc2cc(O)c3c(=O)c(O[C@@H]4O[C@H](CO)[C@H](O)[C@H](O)[C@H]4O[C@@H]4O[C@H](CO)[C@@H](O)[C@H](O)[C@H]4O)c(-c4ccc(O)c(O)c4)oc3c2)[C@H](O)[C@H](O)[C@H]1O`, in the data set on Fibroblast [26], the “growth inhibition (GI)” value was “Toxic”.

For the molecule `O=c1c(O)c(-c2ccc(O)cc2)oc2cc(O)cc(O)c12` [KAEMPFEROL], in the data set on Fibroblast [1], the outcome was inactive. For the same molecule, in the data set with Fibroblast [2], the “growth inhibition (GI)” value is on record as “Toxic”.
